Reference: ChEMBL document CHEMBL1255380, “Small molecule-mediated disruption of Wnt-dependent signaling in tissue regeneration and cancer” (Nat Chem Biol, 2009)
pIC50: −log10 of the molar value. Calls of active or inactive are those of the source. The calls are words filed in the database; no cut-off is given here.

What was measured:
[1] = Inhibition of Wnt3A/[…] pathway activity in mouse L cell expressing Wnt3a assessed as decrease in phosphorylated Dvl2 level at 10 uM after 24 hrs by Western blot analysis; type: cell-based
[2] = species on record: Danio rerio; test: Inhibition of caudal fin regeneration after mechanical resection in zebrafish at 10 uM after 7 days; type: functional, organism-based
Method in brief: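 Zebrafish 3-6 months old anaesthetized in 0.02% Tricaine; half of caudal fin resected with razor blade; kept at 28°C in tank water with 10μM compound or DMSO; water and compound replenished daily over assay period.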

[3] = Inhibition of Wnt3A/[…] pathway activity in mouse L cell expressing Wnt3a assessed as inhibition of […] accumulation at 10 uM after 24 hrs by Western blot analysis; type: cell-based
[4] = Inhibition of Wnt3A/[…] pathway activity in mouse L cell expressing Wnt3a assessed as decrease in phosphorylated Lrp6 level at 10 uM after 24 hrs by Western blot analysis; type: cell-based
[5] = Inhibition of Wnt3A/[…] pathway activity in mouse L cell expressing Wnt3A and STF assessed as decreased firefly luciferase reporter expression; type: cell-based
Method in brief: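 L-Wnt-STF cells (mouse L-cells stably carrying SuperTopFlash firefly luciferase reporter, control reporter and Wnt3A expression construct), ~5K per well; compounds added 24 hrs after seeding; luciferase activities read 24 hrs later; IC50s calculated from these dose-dependent assays.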

[6] = Inhibition of Wnt2/beta-[…] pathway activity in mouse L cell expressing Wnt2 and STF assessed as decreased firefly luciferase reporter expression; type: cell-based
[7] = target: Axin-2 (Homo sapiens) (UniProt Q9Y2T1); test: Induction of Axin2 accumulation in human DLD1 cells by Western blot analysis; type: cell-based; details: DLD-1
Sequence of Axin-2 (Homo sapiens) (Q9Y2T1 whole entry): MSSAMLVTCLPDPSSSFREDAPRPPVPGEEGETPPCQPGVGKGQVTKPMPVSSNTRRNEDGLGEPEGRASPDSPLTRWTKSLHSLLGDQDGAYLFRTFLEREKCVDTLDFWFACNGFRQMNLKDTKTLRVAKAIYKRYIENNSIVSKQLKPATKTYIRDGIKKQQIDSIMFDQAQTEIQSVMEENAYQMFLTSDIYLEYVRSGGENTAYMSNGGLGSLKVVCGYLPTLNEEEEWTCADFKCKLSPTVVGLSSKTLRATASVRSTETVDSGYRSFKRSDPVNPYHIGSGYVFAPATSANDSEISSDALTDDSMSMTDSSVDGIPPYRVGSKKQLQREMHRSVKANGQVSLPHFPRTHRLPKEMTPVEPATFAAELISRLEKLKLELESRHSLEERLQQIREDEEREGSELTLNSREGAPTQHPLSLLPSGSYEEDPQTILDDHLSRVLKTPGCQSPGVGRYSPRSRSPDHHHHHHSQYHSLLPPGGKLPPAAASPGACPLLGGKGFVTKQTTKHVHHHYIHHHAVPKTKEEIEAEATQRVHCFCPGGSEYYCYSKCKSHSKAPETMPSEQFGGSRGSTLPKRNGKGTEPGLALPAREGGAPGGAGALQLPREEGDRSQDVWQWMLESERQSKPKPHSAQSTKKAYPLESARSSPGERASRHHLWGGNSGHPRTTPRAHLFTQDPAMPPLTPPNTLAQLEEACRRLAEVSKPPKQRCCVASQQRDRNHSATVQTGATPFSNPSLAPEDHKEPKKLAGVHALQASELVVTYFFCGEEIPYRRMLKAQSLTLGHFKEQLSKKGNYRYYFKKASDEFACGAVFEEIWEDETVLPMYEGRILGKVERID
Method in brief: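 DLD-1 cells exposed to IWR compound at 10μM for a 48 hr assay period; protein levels assessed by Western blot of cell lysates.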

[8] = Inhibition of Wnt1/beta-[…] pathway activity in mouse L cell expressing Wnt1 and STF assessed as decreased firefly luciferase reporter expression; type: cell-based
[9] = system: DLD-1; test: Decrease in beta-[…] accumulation in human DLD1 cells expressing in APC mutant; type: functional, cell-based
[10] = Inhibition of Wnt/beta-[…] pathway activity in mouse L cell expressing Wnt and STF assessed as decreased firefly luciferase reporter expression; type: cell-based
[11] = system: L929; test: Decrease in beta-[…] accumulation in APC-deficient mouse L cell; type: functional, cell-based
[12] = system: DLD-1; test: Inhibition of Axin2 protein degradation in human DLD1 cells by Western blot analysis in presence of 100 uM cyclohexamide; type: functional, cell-based
Method in brief: (§1)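 DLD-1 cells treated over a 48 hr assay period with IWR compound (10μM), with or without cycloheximide (100μM); Axin2 protein assessed by Western blot.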

[13] = system: Cos1; test: Effect on Axin2 subcellular redistribution in african green monkey Cos1 cells by immunostaining method; type: cell-based; details: Chlorocebus aethiops
[14] = target: Axin-2 (Homo sapiens) (UniProt Q9Y2T1); test: Induction of Axin2 stabilization in human DLD1 cells assessed as inhibition of Wnt/beta-[…] pathway; type: cell-based; details: DLD-1
[15] = target: Protein Wnt (Danio rerio) (UniProt Q6IYD9); details: 10 uM
Sequence of Protein Wnt (Danio rerio) (Q6IYD9 as listed by the source): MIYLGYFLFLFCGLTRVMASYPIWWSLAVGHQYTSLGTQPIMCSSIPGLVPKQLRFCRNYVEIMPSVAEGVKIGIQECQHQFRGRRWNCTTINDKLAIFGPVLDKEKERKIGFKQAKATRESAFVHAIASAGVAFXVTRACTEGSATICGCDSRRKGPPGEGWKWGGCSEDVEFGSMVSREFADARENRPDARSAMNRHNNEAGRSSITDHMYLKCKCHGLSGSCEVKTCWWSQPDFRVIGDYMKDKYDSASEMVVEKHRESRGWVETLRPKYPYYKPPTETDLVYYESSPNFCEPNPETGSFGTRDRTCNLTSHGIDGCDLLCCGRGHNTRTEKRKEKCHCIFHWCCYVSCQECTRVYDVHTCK

[16] = system: DLD-1; test: Inhibition of Axin2 protein degradation in human DLD1 cells by Western blot analysis; type: functional, cell-based; method in brief: as §1
[17] = system: L; test: Effect on proteasome in mouse L cell expressing Wnt assessed as accumulation of beta-[…] by Western blot analysis
Method in brief: (§2)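 L-Wnt-STF cells (L-cells stably carrying Wnt3A, STF firefly luciferase reporter and control reporter) treated with IWR (10μM) or IWP (5μM) compounds, with or without cycloheximide (100μM), over 48 hrs; lysates probed by Western blot.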

[18] = system: HEK293; test: Effect on interaction between Axin1-GFP and PP2A in HEK293 cell lysate at 10 uM by Western blot analysis; type: cell-based; details: Homo sapiens
[19] = system: L; test: Effect on proteasome in mouse L cell expressing Wnt assessed as accumulation of Axin1 by Western blot analysis; method in brief: as §2
[20] = target: Membrane-bound glycerophospholipid O-acyltransferase 2 (Mus musculus) (UniProt Q8R3I2); test: Inhibition of MBOAT2 mediated Wnt3a pathway activity in mouse L cell expressing Wnt3a assessed as decreased firefly luciferase reporter expression at 0.25 uM to 1 uM; type: cell-based
Sequence of Membrane-bound glycerophospholipid O-acyltransferase 2 (Mus musculus) (Q8R3I2 whole entry): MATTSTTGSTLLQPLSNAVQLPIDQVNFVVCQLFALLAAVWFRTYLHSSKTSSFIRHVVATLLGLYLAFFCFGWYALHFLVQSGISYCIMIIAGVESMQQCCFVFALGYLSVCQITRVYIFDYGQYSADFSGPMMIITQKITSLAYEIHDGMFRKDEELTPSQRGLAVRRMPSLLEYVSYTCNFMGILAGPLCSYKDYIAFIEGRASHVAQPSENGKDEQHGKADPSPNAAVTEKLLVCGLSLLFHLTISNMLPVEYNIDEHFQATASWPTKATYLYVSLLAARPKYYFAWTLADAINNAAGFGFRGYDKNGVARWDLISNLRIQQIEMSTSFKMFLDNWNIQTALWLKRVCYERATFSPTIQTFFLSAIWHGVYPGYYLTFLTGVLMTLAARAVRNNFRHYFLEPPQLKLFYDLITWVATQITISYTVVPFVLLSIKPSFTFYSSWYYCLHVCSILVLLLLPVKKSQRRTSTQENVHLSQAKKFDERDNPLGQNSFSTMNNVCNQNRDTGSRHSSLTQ

[21] = Inhibition of Wnt3A/[…] pathway activity in mouse L cell expressing Wnt3a assessed as decrease in phosphorylated Dvl2 level at 5 uM after 24 hrs by Western blot analysis; type: cell-based
[22] = target: Sterol O-acyltransferase 1 (Mus musculus) (UniProt Q61263); test: Inhibition of ACAT mediated Wnt3a pathway activity in mouse L cell expressing Wnt3a assessed as decreased firefly luciferase reporter expression at 0.25 uM to 1 uM; type: cell-based
Sequence of Sterol O-acyltransferase 1 (Mus musculus) (Q61263 whole entry): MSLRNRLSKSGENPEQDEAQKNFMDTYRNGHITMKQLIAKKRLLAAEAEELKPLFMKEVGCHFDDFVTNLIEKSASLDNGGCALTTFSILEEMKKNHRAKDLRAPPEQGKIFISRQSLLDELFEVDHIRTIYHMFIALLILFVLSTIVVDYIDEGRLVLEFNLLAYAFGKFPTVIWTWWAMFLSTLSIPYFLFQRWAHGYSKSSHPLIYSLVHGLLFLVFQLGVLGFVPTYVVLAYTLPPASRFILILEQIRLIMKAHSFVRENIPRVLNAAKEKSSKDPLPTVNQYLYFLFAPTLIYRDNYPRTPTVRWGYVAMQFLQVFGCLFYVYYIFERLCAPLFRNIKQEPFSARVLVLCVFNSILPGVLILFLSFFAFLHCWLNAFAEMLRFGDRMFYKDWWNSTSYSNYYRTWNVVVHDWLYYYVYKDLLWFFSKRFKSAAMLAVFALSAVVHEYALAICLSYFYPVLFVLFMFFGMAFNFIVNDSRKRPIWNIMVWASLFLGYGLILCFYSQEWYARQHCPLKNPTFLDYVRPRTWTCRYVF

[23] = target: Protein Wnt-3a (Homo sapiens) (UniProt P56704); test: Inhibition of Wnt3A activity in mouse L cell expressing Wnt3A and STF and overexpressing porcn assessed as decreased firefly luciferase reporter expression at 0.25 uM to 1 uM; type: cell-based
Sequence of Protein Wnt-3a (Homo sapiens) (P56704 whole entry, the tested form may be a part): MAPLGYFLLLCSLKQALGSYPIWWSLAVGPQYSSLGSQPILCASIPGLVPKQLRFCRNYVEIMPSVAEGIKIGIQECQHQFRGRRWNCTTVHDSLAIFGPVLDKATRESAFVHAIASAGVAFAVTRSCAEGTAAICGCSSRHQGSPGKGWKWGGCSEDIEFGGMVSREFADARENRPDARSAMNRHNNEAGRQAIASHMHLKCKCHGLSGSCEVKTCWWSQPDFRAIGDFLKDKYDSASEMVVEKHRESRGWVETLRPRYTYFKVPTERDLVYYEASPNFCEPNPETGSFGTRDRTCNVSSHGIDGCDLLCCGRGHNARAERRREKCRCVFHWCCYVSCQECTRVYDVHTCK

[24] = target: Membrane-bound glycerophospholipid O-acyltransferase 1 (Mus musculus) (UniProt Q8BH98); test: Inhibition of MBOAT1 mediated Wnt3a pathway activity in mouse L cell expressing Wnt3a assessed as decreased firefly luciferase reporter expression at 0.25 uM to 1 uM; type: cell-based
Sequence of Membrane-bound glycerophospholipid O-acyltransferase 1 (Mus musculus) (Q8BH98 whole entry): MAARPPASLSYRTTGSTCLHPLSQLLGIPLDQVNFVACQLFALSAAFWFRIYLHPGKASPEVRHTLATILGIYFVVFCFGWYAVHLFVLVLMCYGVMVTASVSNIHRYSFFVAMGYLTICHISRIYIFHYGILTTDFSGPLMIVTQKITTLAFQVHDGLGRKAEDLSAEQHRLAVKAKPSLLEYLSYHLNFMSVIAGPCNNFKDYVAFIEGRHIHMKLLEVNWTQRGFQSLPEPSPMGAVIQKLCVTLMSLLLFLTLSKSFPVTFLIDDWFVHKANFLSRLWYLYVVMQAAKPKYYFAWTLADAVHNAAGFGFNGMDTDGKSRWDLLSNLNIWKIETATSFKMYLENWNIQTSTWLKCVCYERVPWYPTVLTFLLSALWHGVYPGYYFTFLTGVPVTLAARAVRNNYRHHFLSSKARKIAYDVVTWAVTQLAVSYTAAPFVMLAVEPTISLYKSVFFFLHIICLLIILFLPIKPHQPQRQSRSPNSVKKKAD

[25] = target: Protein Wnt-3a (Homo sapiens) (UniProt P56704); test: Inhibition of Wnt3A secretion in mouse L cell expressing Wnt3a overexpressing Evi assessed as decreased Gaussia luciferase reporter expression at 0.25 uM to 1 uM; type: cell-based
Method in brief: (§3)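 Wnt secretion test: L-cells transiently transfected with Wnt-Gaussia luciferase fusion construct, incubated with compounds immediately after transfection, GL activity measured 48 hrs later.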

[26] = Inhibition of Wnt3A/[…] pathway activity in mouse L cell expressing Wnt3a assessed as decrease in phosphorylated Lrp6 level at 5 uM after 24 hrs by Western blot analysis; type: cell-based
[27] = target: T1, Protein-serine O-palmitoleoyltransferase porcupine (Mus musculus) (UniProt Q9JJJ7); test: Inhibition of porcn-mediated Wnt5A palmitoylation in mouse L cell expressing Wnt5A and STF by detergent solubility fractionation assessed as [3H]palmitate incorporation at 2 uM by autoradiography method; type: cell-based
T1 sequence (whole entry): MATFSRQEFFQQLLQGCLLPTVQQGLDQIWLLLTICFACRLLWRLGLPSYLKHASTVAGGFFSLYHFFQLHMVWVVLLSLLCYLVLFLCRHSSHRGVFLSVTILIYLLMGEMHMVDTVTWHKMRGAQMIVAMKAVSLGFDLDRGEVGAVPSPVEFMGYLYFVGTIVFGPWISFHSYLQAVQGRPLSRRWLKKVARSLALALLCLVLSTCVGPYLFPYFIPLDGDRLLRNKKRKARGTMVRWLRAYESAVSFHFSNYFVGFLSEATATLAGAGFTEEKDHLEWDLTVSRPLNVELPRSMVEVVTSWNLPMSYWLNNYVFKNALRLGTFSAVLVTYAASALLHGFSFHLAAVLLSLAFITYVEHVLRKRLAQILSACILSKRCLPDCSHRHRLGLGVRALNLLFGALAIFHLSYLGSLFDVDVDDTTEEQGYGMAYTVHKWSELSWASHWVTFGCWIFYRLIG

[28] = target: T1, Protein-serine O-palmitoleoyltransferase porcupine (Mus musculus); test: Increase in porcn levels in mouse L cell expressing Wnt and STF; type: cell-based
[29] = target: Protein Wnt-3a (Homo sapiens) (UniProt P56704); test: Inhibition of Wnt3A secretion in mouse L cell expressing Wnt3a overexpressing porcn assessed as decreased Gaussia luciferase reporter expression at 0.25 uM to 1 uM; type: cell-based; method in brief: as §3
[30] = Inhibition of Wnt3A/[…] pathway activity in mouse L cell expressing Wnt3a assessed as inhibition of […] accumulation at 5 uM after 24 hrs by Western blot analysis; type: cell-based
[31] = target: Protein Wnt-3a (Mus musculus) (UniProt P27467); test: Inhibition of Wnt3A palmitoylation in mouse L cell expressing Wnt3a and overexpressing porcn by detergent solubility fractionation assessed as [3H]palmitate incorporation at 2.5 uM by autoradiography method
Sequence of Protein Wnt-3a (Mus musculus) (P27467 whole entry): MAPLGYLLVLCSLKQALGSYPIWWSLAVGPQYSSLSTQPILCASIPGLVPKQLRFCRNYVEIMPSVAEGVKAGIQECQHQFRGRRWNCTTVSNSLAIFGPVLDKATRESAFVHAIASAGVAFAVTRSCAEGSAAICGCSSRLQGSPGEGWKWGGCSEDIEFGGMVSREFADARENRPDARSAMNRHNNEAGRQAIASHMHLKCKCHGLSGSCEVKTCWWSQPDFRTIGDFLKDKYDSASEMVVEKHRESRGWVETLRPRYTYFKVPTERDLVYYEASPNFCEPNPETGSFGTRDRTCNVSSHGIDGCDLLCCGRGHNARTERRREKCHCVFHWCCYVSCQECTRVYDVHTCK

[32] = target: T2, Protein-serine O-palmitoleoyltransferase porcupine (Homo sapiens) (UniProt Q9H237); test: Displacement of IWP-PB from porcn in HEK293 lysate by Western blot analysis
T2 sequence (whole entry): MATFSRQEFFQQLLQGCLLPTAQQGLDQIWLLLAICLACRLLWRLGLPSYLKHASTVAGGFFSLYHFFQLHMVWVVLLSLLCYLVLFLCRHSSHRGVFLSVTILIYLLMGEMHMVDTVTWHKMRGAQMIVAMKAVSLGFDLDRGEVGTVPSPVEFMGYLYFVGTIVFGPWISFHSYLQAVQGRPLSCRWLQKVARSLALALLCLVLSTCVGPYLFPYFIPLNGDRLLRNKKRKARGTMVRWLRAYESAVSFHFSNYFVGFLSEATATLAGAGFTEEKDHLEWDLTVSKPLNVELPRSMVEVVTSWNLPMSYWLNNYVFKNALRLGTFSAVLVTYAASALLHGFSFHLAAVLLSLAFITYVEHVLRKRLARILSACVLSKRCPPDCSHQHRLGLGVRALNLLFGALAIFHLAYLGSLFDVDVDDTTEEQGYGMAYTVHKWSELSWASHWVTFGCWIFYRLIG

[33] = target: Protein Wnt-3a (Homo sapiens) (UniProt P56704); test: Inhibition of palmitoylation of Wnt3A expressed in mouse L cell by detergent solubility fractionation assessed as [3H]palmitate incorporation at 2.5 uM by autoradiography method; type: cell-based
[34] = target: T1, Protein-serine O-palmitoleoyltransferase porcupine (Mus musculus); test: Effect on porcn Endoplasmic reticulum localization in mouse L cell expressing Wnt and STF; type: cell-based
[35] = target: T2, Protein-serine O-palmitoleoyltransferase porcupine (Homo sapiens); test: Inhibition of porcn-mediated Shh palmitoylation in human DLD1 lysate by detergent solubility fractionation assessed as [3H]palmitate incorporation at 2.5 uM by autoradiography method
[36] = Inhibition of Notch pathway in mouse L cells at 2.5 uM
[37] = target: Protein-cysteine N-palmitoyltransferase HHAT (Mus musculus) (UniProt Q8BMT9); test: Inhibition of HHAT mediated Wnt pathway activity in mouse L cell expressing Wnt3a assessed as decreased firefly luciferase reporter expression at 0.25 uM to 1 uM; type: cell-based
Sequence of Protein-cysteine N-palmitoyltransferase HHAT (Mus musculus) (Q8BMT9 whole entry): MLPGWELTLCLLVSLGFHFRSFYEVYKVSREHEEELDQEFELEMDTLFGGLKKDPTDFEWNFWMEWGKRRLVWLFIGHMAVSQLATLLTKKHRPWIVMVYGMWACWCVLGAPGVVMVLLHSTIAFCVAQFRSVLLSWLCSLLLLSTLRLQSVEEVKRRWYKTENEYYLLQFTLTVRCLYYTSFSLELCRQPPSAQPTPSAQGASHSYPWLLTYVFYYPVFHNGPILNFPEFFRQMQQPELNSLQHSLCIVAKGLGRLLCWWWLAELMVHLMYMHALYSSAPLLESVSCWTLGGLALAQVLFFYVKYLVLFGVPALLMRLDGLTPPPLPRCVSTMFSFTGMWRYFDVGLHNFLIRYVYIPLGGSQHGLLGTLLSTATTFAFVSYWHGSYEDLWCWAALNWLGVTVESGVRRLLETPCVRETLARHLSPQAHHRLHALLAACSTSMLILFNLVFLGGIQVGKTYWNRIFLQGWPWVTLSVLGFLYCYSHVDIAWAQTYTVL

[38] = target: Membrane-bound ghrelin O-acyltransferase MBOAT4 (Mus musculus) (UniProt P0C7A3); test: Inhibition of GOAT mediated Wnt3a pathway activity in mouse L cell expressing Wnt3a assessed as decreased firefly luciferase reporter expression at 0.25 uM to 1 uM; type: cell-based
Sequence of Membrane-bound ghrelin O-acyltransferase MBOAT4 (Mus musculus) (P0C7A3 whole entry): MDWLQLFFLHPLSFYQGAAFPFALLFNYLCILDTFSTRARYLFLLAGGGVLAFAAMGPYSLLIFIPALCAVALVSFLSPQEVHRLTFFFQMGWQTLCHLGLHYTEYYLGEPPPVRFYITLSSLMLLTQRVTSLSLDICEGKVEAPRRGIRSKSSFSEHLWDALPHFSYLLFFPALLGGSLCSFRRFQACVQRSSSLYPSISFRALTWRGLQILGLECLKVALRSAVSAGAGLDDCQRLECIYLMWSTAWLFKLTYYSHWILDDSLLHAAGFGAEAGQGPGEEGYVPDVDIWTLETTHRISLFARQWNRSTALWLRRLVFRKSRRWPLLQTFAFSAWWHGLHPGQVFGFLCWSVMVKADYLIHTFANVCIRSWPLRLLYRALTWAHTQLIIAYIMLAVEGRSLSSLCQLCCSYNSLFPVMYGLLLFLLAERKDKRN

[39] = target: Protein Wnt-3a (Homo sapiens) (UniProt P56704); test: Inhibition of Wnt3A activity in mouse L cell expressing Wnt3A and STF and overexpressing Evi assessed as decreased firefly luciferase reporter expression at 0.25 uM to 1 uM; type: cell-based
[40] = target: Protein Wnt-3a (Homo sapiens) (UniProt P56704); test: Inhibition of lipidation of Wnt3A expressed in mouse L cell at 2 uM by detergent solubility fractionation assay; type: cell-based
[41] = target: Protein Wnt-3a (Mus musculus) (UniProt P27467); test: Inhibition of Wnt3A lipidation in mouse L cell expressing Wnt3a and overexpressing porcn at 2 uM by detergent solubility fractionation assay; type: cell-based
[42] = target: Lysophospholipid acyltransferase 5 (Mus musculus) (UniProt Q91V01); test: Inhibition of MBOAT5 mediated Wnt3a pathway activity in mouse L cell expressing Wnt3a assessed as decreased firefly luciferase reporter expression at 0.25 uM to 1 uM; type: cell-based
Sequence of Lysophospholipid acyltransferase 5 (Mus musculus) (Q91V01 whole entry): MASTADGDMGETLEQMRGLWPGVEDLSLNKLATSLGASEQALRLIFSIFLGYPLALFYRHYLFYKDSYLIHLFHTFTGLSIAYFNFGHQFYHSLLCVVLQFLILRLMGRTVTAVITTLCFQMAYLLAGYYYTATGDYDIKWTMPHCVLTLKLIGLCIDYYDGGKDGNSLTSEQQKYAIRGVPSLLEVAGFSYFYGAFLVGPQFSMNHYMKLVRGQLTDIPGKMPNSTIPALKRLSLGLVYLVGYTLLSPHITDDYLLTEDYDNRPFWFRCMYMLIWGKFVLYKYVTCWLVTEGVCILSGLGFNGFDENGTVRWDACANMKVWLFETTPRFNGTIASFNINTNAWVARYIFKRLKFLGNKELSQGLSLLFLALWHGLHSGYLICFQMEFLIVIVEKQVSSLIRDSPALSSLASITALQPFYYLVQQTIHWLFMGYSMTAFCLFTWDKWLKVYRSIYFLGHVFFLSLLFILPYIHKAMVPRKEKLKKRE

Which inhibition [1] does the source give for Cc1ccnc2c(NC(=O)c3ccc(N4C(=O)[C@@H]5[C@H](C4=O)[C@@H]4C=C[C@H]5C4)cc3)cccc12 here?
The inhibition was “inactive”.

And the inhibition [2]?
The inhibition was “Active”.

What about the inhibition [3] of the same molecule?
Its inhibition is “Active”.

And the inhibition [4]?
Its inhibition is “inactive”.

And the inhibition [5]?
Its inhibition is “Active”.

And the inhibition [6]?
The inhibition was “Active”.

And the Activity [7]?
Its Activity is “Active”.

What about the inhibition [8] of the same molecule?
The inhibition was “Active”.

And the inhibition [9]?
Its inhibition is “Active”.

And the pIC50 [10]?
Its pIC50 is 6.64.

With O=C(Nc1cccc2cccnc12)c1ccc(N2C(=O)[C@@H]3[C@H](C2=O)[C@@H]2C=C[C@H]3C2)cc1 as the molecule, how does the inhibition [11] read?
The inhibition was “Active”.

What about the inhibition [12] of the same molecule?
Its inhibition is “inactive”.

What about the inhibition [1] of the same molecule?
The inhibition was “inactive”.

What about the inhibition [2] of the same molecule?
The inhibition was “Active”.

And the Activity [13]?
Its Activity is “inactive”.

And the inhibition [3]?
Its inhibition is “Active”.

What about the Activity [14] of the same molecule?
Its Activity is “Active”.

What about the inhibition [15] of the same molecule?
Its inhibition is “Active”.

And the inhibition [16]?
Its inhibition is “Active”.

And the inhibition [4]?
The inhibition was “inactive”.

What about the inhibition [5] of the same molecule?
The inhibition was “Active”.

And the inhibition [6]?
The inhibition was “Active”.

What about the Activity [17] of the same molecule?
Its Activity is “inactive”.

And the Activity [7]?
The Activity was “Active”.

What about the inhibition [8] of the same molecule?
The inhibition was “Active”.

And the inhibition [9]?
The inhibition was “Active”.

And the Activity [18]?
Its Activity is “inactive”.

And the Activity [19]?
The Activity was “inactive”.

Which results are given for Cc1ccc2nc(NC(=O)CSc3nc4c(c(=O)n3-c3ccccc3)SCC4)sc2c1?
inhibition [20]: inactive; inhibition [21]: Active; inhibition [22]: inactive; inhibition [23]: inactive; inhibition [2]: inactive; inhibition [24]: inactive; inhibition [25]: inactive; inhibition [26]: Active; inhibition [27]: Active; Activity [28]: Active; inhibition [29]: inactive; inhibition [30]: Active; inhibition [31]: inactive; inhibition [32]: Active; inhibition [33]: Active; Activity [34]: inactive; inhibition [35]: inactive; inhibition [36]: inactive; inhibition [37]: inactive; inhibition [38]: inactive; inhibition [39]: inactive; inhibition [40]: Active; inhibition [41]: Active; inhibition [42]: inactive
